Measured values reported in ChEMBL document CHEMBL4414668, “Phallusialides A-E, Pyrrole-Derived Alkaloids Discovered from a Marine-Derived Micromonospora sp. Bacterium Using MS-Based Metabolomics Approaches” (2019).
Converted amounts (≈) assume the structure as drawn. The source made the active and inactive calls. The calls are words filed in the database; no cut-off is given here.

What was measured:
Escherichia coli [1] = test: Antibacterial activity against Escherichia coli ATCC 25922 incubated for 18 hrs by dilution antimicrobial susceptibility test; format: functional
How it was run: (§1)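 Dilution susceptibility test for aerobic bacteria. Compounds in DMSO, serially diluted to 10 concentrations (0.5–256 μg/mL), tested in triplicate. Positive controls were vancomycin for MRSA ATCC 33591 and gentamicin for E. coli ATCC 25922. Each plate carried six untreated media controls. Incubation was 35 °C for 18 h. MIC was read as the lowest concentration with no visible bacterial growth.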

Staphylococcus aureus [2] = test: Antibacterial activity against methicillin-resistant Staphylococcus aureus ATCC 33591 incubated for 18 hrs by dilution antimicrobial susceptibility test; details: ATCC 33591, 18 h
Escherichia coli [3] = test: Antibacterial activity against Escherichia coli ATCC 25922 at 256 ug/ml incubated for 18 hrs by dilution antimicrobial susceptibility test; format: functional, organism-based; how it was run: as §1
Staphylococcus aureus [4] = test: Antibacterial activity against methicillin-resistant Staphylococcus aureus ATCC 33591 at 256 ug/ml incubated for 18 hrs by dilution antimicrobial susceptibility test

C[C@@H]1O[C@@H](O)C[C@@](C)(N)[C@H]1O[C@H]1CC[C@H](OC(=O)c2cc(Br)c[nH]2)[C@@H](C)O1
MIC (Escherichia coli [1]; ATCC 25922, 18 h): 64 µg/mL (≈ 143 µM) | MIC (Staphylococcus aureus [2]): 32 µg/mL (≈ 71.5 µM)

C[C@@H]1O[C@H](O)C[C@@](C)(NC(=O)CCC(=O)O)[C@H]1O[C@@H]1C[C@@](C)(N)[C@@H](O[C@H]2CC[C@H](OC(=O)c3cc(Cl)c[nH]3)[C@@H](C)O2)[C@H](C)O1
Activity (Escherichia coli [3]): inactive | Activity (Staphylococcus aureus [4]): inactive

GENTAMICIN
MIC (Escherichia coli [1]): 4 µg/mL

C[C@@H]1O[C@@H](O)C[C@@](C)(N)[C@H]1O[C@H]1CC[C@H](OC(=O)c2ccc[nH]2)[C@@H](C)O1
Activity (Escherichia coli [3]): inactive | Activity (Staphylococcus aureus [4]): inactive

CN[C@H](CC(C)C)C(=O)N[C@H]1C(=O)N[C@@H](CC(N)=O)C(=O)N[C@H]2C(=O)N[C@H]3C(=O)N[C@H](C(=O)N[C@H](C(=O)O)c4cc(O)cc(O)c4-c4cc3ccc4O)[C@H](O)c3ccc(c(Cl)c3)Oc3cc2cc(c3O[C@@H]2O[C@H](CO)[C@@H](O)[C@H](O)[C@H]2O[C@H]2C[C@](C)(N)[C@H](O)[C@H](C)O2)Oc2ccc(cc2Cl)[C@H]1O [VANCOMYCIN]
MIC (Staphylococcus aureus [2]): 0.25 µg/mL (≈ 0.173 µM)

C[C@@H]1O[C@@H](O)C[C@@](C)(N)[C@H]1O[C@H]1CC[C@H](OC(=O)c2cc(Cl)c[nH]2)[C@@H](C)O1
MIC (Escherichia coli [1]; ATCC 25922, 18 h): 64 µg/mL (≈ 159 µM) | MIC (Staphylococcus aureus [2]): 32 µg/mL (≈ 79.4 µM)

C[C@@H]1O[C@H](O[C@H]2CC[C@H](O)O[C@@H]2C)C[C@@](C)(N)[C@H]1O[C@H]1CC[C@H](OC(=O)c2cc(Cl)c[nH]2)[C@@H](C)O1
Activity (Escherichia coli [3]): inactive | Activity (Staphylococcus aureus [4]): inactive
